According to publication PMC3587690 (Bioorganic & medicinal chemistry, 2012):
Blank lines part the entries; values can stand above or below the molecule they belong to.

How the values were obtained:
[1] = test system: A549, MCF-7, MDA-MB-231 and MDA-MB-468; test: MTT growth inhibition, average of four cancer cell lines; format: cell-based; conditions: read-out: GI50 Average
In short: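 Each of the four lines, grown in DMEM with 10% FBS at 37 °C and 5% CO2, was incubated with the test compound for 72 h, and growth was read by MTT absorbance at 570 nm. Percent growth was 100 × (treated − time-0)/(medium control − time-0). GI50 came from non-linear regression of the growth–concentration curve, and the four mean GI50s were averaged. Single experiments were run in duplicate where no SD is given.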

[2] = test system: NCI-60 cancer cell panel; test: NCI-60 cancer cell panel; format: cell-based; conditions: Fig. S1
[3] = test system: p53-mediated gene transcription; test: p53 transcription reporter assay; format: cell-based; conditions: transcription reporter assay (Fig. S2)
[4] = test system: VEGF; test: qRT-PCR of VEGF transcript in A549 cells; format: cell-based; conditions: 4 h
In short: (§1)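 Exponentially growing A549 cells were treated in duplicate for 4 h. Total RNA was extracted and DNase-treated at 37 °C for 30 min, then cDNA was made with random primers. Transcripts were quantified by SYBR Green qPCR, normalised to HPRT, using the 2−ΔΔCt method. One-way ANOVA was used.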

[5] = test system: normal human mammary epithelial cells (HMEC); test: HMEC growth inhibition, trypan blue exclusion assay; format: cell-based; conditions: 10 µM and lower, 48 h
In short: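 Proliferating normal HMEC were cultured routinely in MEGM complete medium with penicillin/streptomycin at 37 °C under 5% CO2. On the day of treatment the medium was changed to DMEM with 10% FBS. Cells were exposed to various test compound concentrations in triplicate for 48 h, then live cells were counted by trypan blue exclusion. One-way ANOVA was used.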

[6] = test system: Bcl-2; test: qRT-PCR of bcl-2 transcript in A549 cells; format: cell-based; conditions: 4 h
In short: as §1

[7] = test system: A549 cells; test: Annexin-V/PI flow cytometry apoptosis assay; format: cell-based; conditions: 10 µM, 48 h, vehicle […]
[8] = test system: human foreskin fibroblast (HFF) cells; test: HFF growth inhibition, trypan blue exclusion assay; format: cell-based; conditions: 48 h
In short: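 HFF cells were maintained in DMEM with 10% FBS and penicillin/streptomycin at 37 °C under 5% CO2. Cells were treated with increasing test compound concentrations in triplicate for 48 h, and live cells were counted by trypan blue exclusion.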

[9] = test system: VP16-CREB-mediated gene transcription; conditions: cited from earlier work
[10] = test system: VEGF; test: VEGF ELISA assay of A549 culture media; format: cell-based; conditions: A549 cells, 24 h
In short: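 A549 cells were treated in duplicate with the indicated test compound concentrations for 24 h. VEGF in the culture medium was measured by ELISA and normalised to medium protein concentration. One-way ANOVA was used.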

[11] = test system: p21; test: Western blot of p21 in A549 cells; format: cell-based; conditions: all concentrations tested, 48 h
In short: (§2)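 Exponentially growing A549 cells were treated with different test compound concentrations for 48 h and washed twice in cold PBS (pH 7.4). They were lysed in NP-40 buffer (50 mM Tris-HCl pH 8.0, 5 mM EDTA, 150 mM NaCl, 1 mM DTT, 0.5% NP-40) containing 8 M urea. Equal protein was run on 10% SDS-PAGE, transferred to PVDF and probed with specific antibodies, using GAPDH as the loading control.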

[12] = test system: p21; test: qRT-PCR of p21 transcript in A549 cells; format: cell-based; conditions: 4 h
In short: as §1

[13] = test system: Bcl-2; test: Western blot of Bcl-2 in A549 cells; format: cell-based; conditions: increasing concentrations, 48 h
In short: as §2

[14] = test system: poly (ADP-ribose) polymerase (PARP); test: Western blot of PARP cleavage in A549 cells; format: cell-based; conditions: 48 h
In short: as §2

[15] = test system: MCF-7 cells expressing VP16-CREB; test: MTT assay in MCF-7 cells expressing VP16-CREB versus parental MCF-7; format: cell-based; conditions: 48 h
In short: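 MCF-7 cells were lipofected with a plasmid encoding Flag-tagged VP16-CREB. From 2 days post-transfection they were selected in 2 mg/mL G418 until a stable colony formed, and expression was checked by anti-FLAG blot. The stable line and parental MCF-7 were treated in triplicate for 48 h, and live cells were quantified by MTT. Student's t-test was used.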

[16] = target: KIX–KID interaction (Homo sapiens, UniProt Q92793); conditions: cited from earlier work
[17] = test system: CREB-mediated gene transcription in HEK 293T cells; conditions: cited from earlier work

Chain of KIX–KID interaction (Q92793 587-666 limits assumed): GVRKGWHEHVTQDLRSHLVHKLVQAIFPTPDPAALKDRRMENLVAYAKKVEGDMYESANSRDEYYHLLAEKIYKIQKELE

Compound: O=C(Nc1ccc(Br)cc1)c1cc2ccccc2cc1O [Compound 1e, N-(4-Bromophenyl)-3-hydroxy-2-naphthamide]
GI50 [1]: 5.59 µM

Compound: O=C(Nc1cccc(Cl)c1)c1cc2ccccc2cc1O [Compound 1b, N-(3-Chlorophenyl)-3-hydroxy-2-naphthamide]
GI50 [1]: 3.4 µM

Compound: O=C(Nc1ccc(F)c(F)c1)c1cc2ccccc2cc1O [Compound 1k, N-(3,4-Difluorophenyl)-3-hydroxy-2-naphthamide]
GI50 [1]: 5.35 µM

Compound: O=C(Nc1ccc(Cl)cc1)c1cc2ccccc2cc1O [Compound 1a, naphthol AS-E]
growth inhibition in NCI-60 panel [2]: inhibited the growth of most of the cancer cells
inhibition of p53-mediated gene transcription [3]: not inhibited
transcript level of VEGF [4]: decreased
toxicity to HMEC (number of live cells) [5]: little or no toxicity
transcript level of bcl-2 [6]: decreased
cells undergoing apoptosis (annexin+/PI−) [7]: Up to 19.4%
toxicity to HFF cells (number of live cells) [8]: did not observe significant toxicity
inhibition of VP16-CREB-mediated gene transcription [9]: did not inhibit
expression of VEGF in culture media [10]: down-regulated
expression of p21 protein [11]: unchanged
transcript level of p21 [12]: essentially unchanged
expression level of Bcl-2 protein [13]: decreased
cleavage of PARP [14]: observed
sensitivity of MCF-7 cells expressing VP16-CREB compared to parental MCF-7 cells [15]: more resistant
GI50 [1]: 2.38 µM

Compound: COc1ccc(NC(=O)c2cc3ccccc3cc2O)cc1 [Compound 1j, 3-Hydroxy-N-(4-methoxyphenyl)-2-naphthamide]
GI50 [1]: 61.7 µM

Compound: O=C(Nc1ccc(O)cc1)c1cc2ccccc2cc1O [Compound 1h, 3-Hydroxy-N-(4-hydroxyphenyl)-2-naphthamide]
GI50 [1]: > 50.8 µM

Compound: O=C(Nc1ccc(C(F)(F)F)cc1)c1cc2ccccc2cc1O [Compound 1i, 3-Hydroxy-N-(4-trifluoromethylphenyl)-2-naphthamide]
GI50 [1]: 33.8 µM

Compound: O=C(Nc1ccc(F)cc1)c1cc2ccccc2cc1O [Compound 1d, N-(4-Fluorophenyl)-3-hydroxy-2-naphthamide]
GI50 [1]: 6.29 µM

Compound: O=C(Nc1cnccn1)c1cc2ccccc2cc1O [Compound 10c, 3-Hydroxy-N-(pyrazin-2-yl)-2-naphthamide]
GI50 [1]: > 47.2 µM

Compound: CN(C(=O)c1cc2ccccc2cc1O)c1ccc(Cl)cc1 [Compound 11]
inhibition of KIX–KID interaction [16]: did not inhibit
inhibition of CREB's activity [17]: did not inhibit
sensitivity of MCF-7 cells expressing VP16-CREB compared to parental MCF-7 cells [15]: equally effective

Compound: O=C(Nc1ccncc1)c1cc2ccccc2cc1O [Compound 10b, 3-Hydroxy-N-(pyridin-4-yl)-2-naphthamide]
GI50 [1]: 34.9 µM

Next, values leading:

GI50 [1]: 3.39 µM
Compound: O=C(Nc1ccc(F)c(Cl)c1)c1cc2ccccc2cc1O [Compound 1l, N-(3-Chloro-4-fluorophenyl)-3-hydroxy-2-naphthamide]

GI50 [1]: 33 µM
Compound: O=C(Nc1ccccn1)c1cc2ccccc2cc1O [Compound 10a, 3-Hydroxy-N-(pyridin-2-yl)-2-naphthamide]

GI50 [1]: > 59.1 µM
Compound: Nc1ccc(NC(=O)c2cc3ccccc3cc2O)cc1 [Compound 1g, N-(4-Aminophenyl)-3-hydroxy-2-naphthamide]

GI50 [1]: 7.73 µM
Compound: O=C(Nc1ccccc1Cl)c1cc2ccccc2cc1O [Compound 1c, N-(2-Chlorophenyl)-3-hydroxy-2-naphthamide]

GI50 [1]: 6.52 µM
Compound: O=C(Nc1ccc(I)cc1)c1cc2ccccc2cc1O [Compound 1f, 3-Hydroxy-N-(4-iodophenyl)-2-naphthamide]
